Source: ChEMBL document CHEMBL1131301, “Tyrosine kinase inhibitors. 14. Structure-activity relationships for methylamino-substituted derivatives of 4-[(3-bromophenyl)amino]-6-(methylamino)-pyrido[3,4-d]pyrimidine (PD 158780), a potent and specific inhibitor of the tyrosine kinase activity of receptors for the EGF family of growth factors” (J Med Chem, 1998)
pIC50: −log10 of the molar value. Values after ≈ are worked out from the molar mass of the structure shown. One block for each molecule: values may come before it.

Experiments:
[1] = target: T1, Epidermal growth factor receptor (Homo sapiens, UniProt P00533); test: Inhibition of autophosphorylation of epidermal growth factor receptor in A431 cells in culture
[2] = Aqueous solubility ([…] degree C); type: physicochemical; details: for solubility: water, read-out: S
[3] = target: T1, Epidermal growth factor receptor; test: Inhibit of phosphorylation of a tyrosine/glutamic acid copolymer by epidermal growth factor receptor prepared from human A431 carcinoma cell vesicles by immunoaffinity chromatography.
[4] = target: T1, Epidermal growth factor receptor; test: Inhibition of EGF-dependent autophosphorylation of EGF-R in A431 cells
[5] = target: Receptor tyrosine-protein kinase erbB-2 (Homo sapiens, UniProt P04626); test: Inhibition of heregulin-dependent autophosphorylation of ErbB2 receptor in MDA-MB-453 cells; type: functional, cell-based
[6] = tested on: SK-OV-3; test: Difference in days for treated (T) and control (C) SKOV-3 tumor fragments to reach 750 mg in mice at 30 mg/kg ip dose, administration days 10-14,17-21,24-28; type: functional; details: route intraperitoneal
[7] = tested on: Mus musculus; test: Difference in days for treated (T) and control (C) EGFR tumor fragments to reach 750 mg in mice at 38 mg/kg ip dose, administration days 1-15; type: functional; details: route intraperitoneal
[8] = tested on: Mus musculus; test: Difference in days for treated (T) and control (C) EGFR tumor fragments to reach 750 mg in mice at 400 mg/kg peroral dose, administration days 1-15; type: functional; details: route oral
[9] = tested on: MCF7; test: Difference in days for treated (T) and control (C) MCF-7 tumor fragments to reach 750 mg in mice at 25 mg/kg ip dose, administration days 1-15; type: functional; details: route intraperitoneal
[10] = tested on: MCF7; test: Difference in days for treated (T) and control (C) MCF-7 tumor fragments to reach 750 mg in mice at 50 mg/kg ip dose, administration days 1-15; type: functional; details: route intraperitoneal
[11] = tested on: A-431; test: Ratio of treated and control A431 median tumor mass*100% in mice at 100 mg/kg peroral dose, days 7-21 administration; type: functional; details: route oral
Procedure, shortened: (§1)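 Nude mice (NCr nu/nu, 18-22 g) were randomized and implanted sc with tumor fragments in the right axilla on day 0. Tumor lines were A431 epidermoid, NIH 3T3 fibroblasts transfected with human EGFR, and MCF-7 breast. Dosing was ip or oral, by average cage weight, with 6 mice/dose group. Vehicle was 6% dimethylacetamide/94% 50 mM sodium lactate pH 4.0 (suspension), or isethionate salt in water.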

[12] = tested on: Mus musculus; test: Ratio of treated and control EGFR median tumor mass*100% in mice at 38 mg/kg ip dose, days 1-15 administration; type: functional; details: route intraperitoneal; procedure, shortened: as §1
[13] = tested on: Mus musculus; test: Ratio of treated and control EGFR median tumor mass*100% in mice at 400 mg/kg peroral dose, days 1-15 administration; type: functional; details: route oral; procedure, shortened: as §1
[14] = tested on: MCF7; test: Ratio of treated and control MCF-7 median tumor mass*100% in mice at 25 mg/kg ip dose, days 1-15 administration; type: functional; details: route intraperitoneal; procedure, shortened: as §1
[15] = tested on: MCF7; test: Ratio of treated and control MCF-7 median tumor mass*100% in mice at 50 mg/kg ip dose, days 1-15 administration; type: functional; details: route intraperitoneal; procedure, shortened: as §1
[16] = tested on: A-431; test: Difference in days for treated (T) and control (C) A431 tumors to reach 750 mg in mice at 75 mg/kg ip dose, days 7-21 administration; type: functional; details: route intraperitoneal; procedure, shortened: as §1
[17] = tested on: SK-OV-3; test: Ratio of treated and control SKOV-3 median tumor mass*100% in mice at 30 mg/kg ip dose, days 10-14,17-21,24-28 administration; type: functional; details: route intraperitoneal
[18] = tested on: Mus musculus; test: Net reduction in EGFR tumor burden between the first and last treatments in mice at 400 mg/kg peroral dose, days 1-15 administration; type: functional; details: route oral
Procedure, shortened: (§2)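 NCr nu/nu nude mice (18-22 g) were randomized and implanted sc with A431 epidermoid, human-EGFR-transfected NIH 3T3 fibroblast, or MCF-7 breast tumor fragments in the right axilla on day 0. Dosing was ip or oral, by average cage weight, with 6 mice per dose group. Log net cell kill is the net reduction in tumor burden between the first and last treatments.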

[19] = tested on: Mus musculus; test: Net reduction in EGFR tumor burden between the first and last treatments in mice at 38 mg/kg ip dose, days 1-15 administration; type: functional; details: route intraperitoneal; procedure, shortened: as §1
[20] = tested on: MCF7; test: Net reduction in MCF-7 tumor burden between the first and last treatments in mice at 25 mg/kg ip dose, days 1-15 administration; type: functional; details: route intraperitoneal; procedure, shortened: as §2
[21] = tested on: A-431; test: Difference in days for treated (T) and control (C) A431 tumor fragments to reach 750 mg in mice at 100 mg/kg peroral dose, administration days 7-21; type: functional; details: route oral
[22] = tested on: MCF7; test: Weight change in MCF-7 tumor bearing mice at 25 mg/kg ip dose, days 1-15 administration; type: functional; details: route intraperitoneal
[23] = tested on: MCF7; test: Weight change in MCF-7 tumor bearing mice at 50 mg/kg ip dose, days 1-15 administration; type: functional, organism-based; design: dose 50 mg/kg
[24] = tested on: A-431; test: Weight change in A431 tumor bearing mice at 100 mg/kg peroral dose, days 7-21 administration; type: functional; details: route oral
[25] = tested on: A-431; test: Weight change in A431 tumor bearing mice at 75 mg/kg ip dose, days 7-21 administration; type: functional; details: route intraperitoneal
[26] = tested on: Mus musculus; test: Weight change of EGFR tumor bearing mice at 38 mg/kg ip dose, days 1-15 administration; type: functional; details: route intraperitoneal
[27] = tested on: Mus musculus; test: Weight change of EGFR tumor bearing mice at 400 mg/kg peroral dose, days 1-15 administration; type: functional
[28] = tested on: SK-OV-3; test: Weight change in SKOV-3 tumor bearing mice at 30 mg/kg ip dose, days 10-14,17-21,24-28 administration; type: functional; details: route intraperitoneal
[29] = tested on: A-431; test: Ratio of treated and control A431 median tumor mass*100% in mice at 75 mg/kg dose

T1 sequence (P00533 whole entry): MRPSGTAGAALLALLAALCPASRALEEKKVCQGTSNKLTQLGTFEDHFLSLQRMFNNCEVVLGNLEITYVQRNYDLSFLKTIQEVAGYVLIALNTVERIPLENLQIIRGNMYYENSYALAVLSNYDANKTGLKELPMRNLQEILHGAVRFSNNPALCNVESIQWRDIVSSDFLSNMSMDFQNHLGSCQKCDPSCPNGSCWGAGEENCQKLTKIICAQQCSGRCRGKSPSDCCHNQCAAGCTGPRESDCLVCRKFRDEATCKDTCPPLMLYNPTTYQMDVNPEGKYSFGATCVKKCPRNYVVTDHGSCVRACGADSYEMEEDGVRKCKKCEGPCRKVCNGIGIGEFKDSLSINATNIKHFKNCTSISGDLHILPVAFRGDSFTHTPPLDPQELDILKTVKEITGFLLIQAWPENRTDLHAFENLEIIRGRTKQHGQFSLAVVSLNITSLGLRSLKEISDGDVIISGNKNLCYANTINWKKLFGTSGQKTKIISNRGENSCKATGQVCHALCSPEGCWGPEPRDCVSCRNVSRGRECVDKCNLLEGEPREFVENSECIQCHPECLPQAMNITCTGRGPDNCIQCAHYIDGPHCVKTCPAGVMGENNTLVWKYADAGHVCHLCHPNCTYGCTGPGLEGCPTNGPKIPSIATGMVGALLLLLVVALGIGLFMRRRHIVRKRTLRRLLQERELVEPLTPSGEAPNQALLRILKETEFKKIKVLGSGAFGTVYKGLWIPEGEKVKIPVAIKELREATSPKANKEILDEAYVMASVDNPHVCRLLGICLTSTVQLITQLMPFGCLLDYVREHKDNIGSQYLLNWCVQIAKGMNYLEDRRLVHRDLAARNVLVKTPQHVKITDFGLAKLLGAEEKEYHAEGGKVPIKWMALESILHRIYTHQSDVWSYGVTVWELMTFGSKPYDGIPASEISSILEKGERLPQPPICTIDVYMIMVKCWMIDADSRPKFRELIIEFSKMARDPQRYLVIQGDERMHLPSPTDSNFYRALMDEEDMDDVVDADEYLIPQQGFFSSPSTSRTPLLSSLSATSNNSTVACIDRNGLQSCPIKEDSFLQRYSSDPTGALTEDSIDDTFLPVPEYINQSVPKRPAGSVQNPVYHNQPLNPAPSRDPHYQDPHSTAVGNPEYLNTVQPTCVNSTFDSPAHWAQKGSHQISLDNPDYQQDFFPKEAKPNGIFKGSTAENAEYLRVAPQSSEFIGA
Chain of Receptor tyrosine-protein kinase erbB-2 (P04626 whole entry, the tested form may be a part): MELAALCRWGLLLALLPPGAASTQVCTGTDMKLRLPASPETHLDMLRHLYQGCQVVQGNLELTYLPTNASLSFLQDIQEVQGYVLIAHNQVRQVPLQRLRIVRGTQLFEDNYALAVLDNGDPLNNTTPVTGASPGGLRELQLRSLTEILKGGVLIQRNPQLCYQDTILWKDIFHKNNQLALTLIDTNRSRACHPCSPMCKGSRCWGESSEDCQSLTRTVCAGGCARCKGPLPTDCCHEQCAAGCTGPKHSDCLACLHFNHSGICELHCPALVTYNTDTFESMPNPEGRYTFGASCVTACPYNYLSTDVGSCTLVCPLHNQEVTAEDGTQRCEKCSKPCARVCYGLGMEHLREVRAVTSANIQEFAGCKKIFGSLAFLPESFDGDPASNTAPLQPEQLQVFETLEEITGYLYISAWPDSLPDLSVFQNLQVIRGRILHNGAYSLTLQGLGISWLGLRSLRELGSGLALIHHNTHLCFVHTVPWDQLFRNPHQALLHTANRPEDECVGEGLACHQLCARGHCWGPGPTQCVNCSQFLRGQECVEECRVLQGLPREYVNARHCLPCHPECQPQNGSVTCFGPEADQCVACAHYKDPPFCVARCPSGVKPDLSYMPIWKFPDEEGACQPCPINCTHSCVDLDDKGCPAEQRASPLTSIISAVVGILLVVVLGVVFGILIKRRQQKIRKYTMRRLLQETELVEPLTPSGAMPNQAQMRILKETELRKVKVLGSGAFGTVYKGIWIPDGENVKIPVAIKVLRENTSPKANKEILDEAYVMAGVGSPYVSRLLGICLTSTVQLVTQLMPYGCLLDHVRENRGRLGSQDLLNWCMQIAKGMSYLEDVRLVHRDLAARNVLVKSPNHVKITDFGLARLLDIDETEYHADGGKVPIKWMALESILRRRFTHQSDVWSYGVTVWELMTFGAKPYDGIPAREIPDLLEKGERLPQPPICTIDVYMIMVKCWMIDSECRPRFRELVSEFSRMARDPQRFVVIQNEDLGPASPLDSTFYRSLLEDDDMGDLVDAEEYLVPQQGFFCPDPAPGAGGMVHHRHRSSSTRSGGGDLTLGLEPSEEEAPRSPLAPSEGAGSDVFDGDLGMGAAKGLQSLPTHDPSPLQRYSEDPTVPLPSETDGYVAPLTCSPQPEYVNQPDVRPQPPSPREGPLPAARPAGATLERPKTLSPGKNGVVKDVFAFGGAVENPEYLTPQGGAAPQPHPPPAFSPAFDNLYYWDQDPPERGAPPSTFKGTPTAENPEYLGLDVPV

- pIC50 [1]: 7.15
- solubility [2]: 36 mM (≈ 16100 µg/mL)
- pIC50 [3]: 9.03
Compound: OCCN(CCO)CCNc1cc2c(Nc3cccc(Br)c3)ncnc2cn1

- solubility [2]: 0.21 mM (≈ 82 µg/mL)
- pIC50 [3]: 9.74
Compound: OCC(O)CNc1cc2c(Nc3cccc(Br)c3)ncnc2cn1 (stereo unspecified)

Compound: CNc1cc2c(Nc3cccc(Br)c3)ncnc2cn1
- pIC50 [4]: 7.89
- solubility [2]: 0.1 mM (≈ 33 µg/mL)
- pIC50 [5]: 7.28
- T-C [6]: 0.8 days
- T-C [7]: 3.7 days
- T-C [8]: 1.2 days
- T-C [9]: 11.2 days
- T-C [10]: 15.2 days
- T/C [11]: 38%
- T/C [12]: 38%
- T/C [13]: 67%
- T/C [14]: 14%
- T/C [15]: 27%
- T-C [16]: 8.4 days
- T/C [17]: 67%
- Net cell kill [18]: -1.3 log10
- log net cell kill [19]: -1
- Net cell kill [20]: -0.1 log10
- T-C [21]: 16 days
- Weight change [22]: -0.2 g
- Weight change [23]: Weight gain
- Weight change [24]: -1.3 g
- Weight change [25]: -0.8 g
- Weight change [26]: -0.1 g
- Weight change [27]: Weight gain
- Weight change [28]: -1.6 g
- T/C [29]: 41%

- S ([2]; buffer): > 35 mM
- pIC50 [3]: 8.74
Compound: Cc1cccc(Nc2ncnc3cnc(NCCCN4CCOCC4)cc23)c1

- pIC50 [1]: 7.72
- solubility [2]: 38 mM (≈ 15800 µg/mL)
- pIC50 [3]: 8.74
Compound: CN(C)CCCCNc1cc2c(Nc3cccc(Br)c3)ncnc2cn1

- pIC50 [1]: 8.04
- solubility [2]: 23 mM (≈ 9760 µg/mL)
- pIC50 [3]: 8.77
Compound: Brc1cccc(Nc2ncnc3cnc(NCCCn4ccnc4)cc23)c1

- pIC50 [1]: 6.99
- solubility [2]: 2.5 mM (≈ 998 µg/mL)
- pIC50 [3]: 8.19
Compound: CN1CCN(c2cc3c(Nc4cccc(Br)c4)ncnc3cn2)CC1

- pIC50 [1]: 8.09
- solubility [2]: 17 mM (≈ 7160 µg/mL)
- pIC50 [3]: 8.92
Compound: Brc1cccc(Nc2ncnc3cnc(NCCc4ccccn4)cc23)c1
